A selection: hits, their analogues and other compounds. The true share with any hit is near 1.6%.
TDP2 inh – blocks human TDP2 phosphodiesterase activity; O95551; recombinant TDP2, T5PNP hydrolysis, p-nitrophenol absorbance 415 nm; inhibition, % at 12.8 µM; 370,000 compounds, 0.34% hits; AID 720702;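 active = inhibition above the mean of all tested compounds plus 3 SD, set per campaign, cut at about 25% in these data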;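 note: 0% = DMSO with enzyme and 100% = buffer with substrate but no TDP2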
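Evaluation: % inhibition relative to enzyme-containing and enzyme-free wells. Material: recombinant human TDP2. Benchmarks: enzyme-free and DMSO wells. Timing: enzyme reaction with compound for 2 h at 37 °C. Compound dosing: 12.8 µM only. Measured by: p-Nitrophenol epi absorbance. Reagent: T5PNP substrate at 5 mM, a TopII-DNA adduct mimic. Replication: single well per compound.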
SUMO HTRF inh – blocks human SUMOylation mediated by UBC9; P63279; HTRF SUMOylation assay, SAE1/SAE2 + UBC9, in vitro; inhibition, % at 35 µM; 290,000 compounds, 0.36% hits; in the data active = inhibition above about 50%, passing the limit was not always enough
PAD4 inh – inhibitors of human PAD4; Q9UM07; recombinant PAD4, RCA probe fluorescence polarization; inhibition, % at 6.36 µM; 330,000 compounds, 0.41% hits; AID 485272;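 active = percent inhibition above a cutoff equal to the mean of all tested compounds plus 3 SD, cut at about 15% in these data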;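 note: 0% = PAD4 with RCA probe and DMSO and 100% = probe without PAD4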
GASC-1 inh – blocks human GASC-1 demethylase activity | GST-JMJD2C(1-420) H3K9me3 demethylation, DELFIA europium | inhibition, % at 2.35 µM | 330,000 compounds, 0.069% hits;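 active = more than half of a compound's replicate wells show inhibition beyond 50%, single wells judged on their own value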;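 note: signal counts dimethyl H3K9 product captured on neutravidin plate; 0% = median of DMSO wells and 100% = 0.3 times that DMSO median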
GSTO1 inh – GSTO1 inhibition, counter-screen for RBBP9 inhibitors | AID 1974 | 300,000 compounds, 1.1% hits | inhibition, % at 5.96 µM | P78417 | recombinant GSTO1, activity-based probe fluorescence polarization;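 active = inhibition above the campaign mean inhibition plus 3 SD, cut at about 35% in these data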;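 note: 0% = GSTO1-1 with DMSO and 100% = wells lacking GSTO1-1 enzyme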
Apaf1 inhib – human Apaf-1 inhibition | inhibition, % at 20 µM | 330,000 compounds, 0.71% hits | reconstituted apoptosome caspase-3 activity, DEVD-Rh110 fluorescence; active = inhibition of at least 40% at 20 µM;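 note: plate controls were DMSO wells for no effect and DEVD-CHO caspase inhibitor wells for full effect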
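System: reconstituted apoptosome with Apaf-1, cytochrome c, caspase-9, procaspase-3, dATP; Signal: Rh110 fluorescence intensity; Schedule: 30 min compound preincubation, 50 min activation, room temperature; Reagent: cytochrome c trigger plus (Z-DEVD)2-Rh110 caspase-3 substrate.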
GSTO1 inh conf – confirmation of human GSTO1 inhibitors. shares compounds with GSTO1 inh. recombinant GSTO1, probe fluorescence polarization. inhibition, % at 5.96 µM. 2,400 compounds, 54% hits;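 active = inhibition above the primary screen's cutoff, its mean inhibition plus 3 SD, cut at about 35% in these data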;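 note: loss of polarization as inhibitors block binding of rhodamine sulfonate ester activity probe; 0% = GSTO1 with DMSO and 100% = wells lacking GSTO1 enzyme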
Numbers without * were called inactive; . = not tested or not shown.

SMILES	TDP2 inh	SUMO HTRF inh	PAD4 inh	GASC-1 inh	GSTO1 inh	Apaf1 inhib	GSTO1 inh conf
Cc1cc(C)n(-c2cc(O)c(-n3nc(C)cc3C)cc2O)n1	-5	17	-6	1	47*	-1	3
Cc1ccc(CN2CC(C(=O)N3CCN(S(=O)(=O)c4cc(C)ccc4C)CC3)CC2=O)cc1 (stereo not drawn)	6	.	-3	-1	-2	29	.
CC(C)C[C@H]1COc2cc(N3CCCC3)ccc2S(=O)(=O)N1C	-10	.	.	.	.	.	.
O=C(N/N=C/c1cc(Br)c(Br)o1)c1cccnc1	7	0	4	8	44*	28	15
C#CCNC(=O)C[C@H]1C[C@@]2(C(=O)OC)C(=C[C@H](COCc3ccccc3)O[C@@H]2C)N(Cc2ccc(Cl)cc2Cl)C1=O	1	.	.	.	.	.	.
O=C1NC(=O)C(c2ccccc2[N+](=O)[O-])=C1Nc1ccc(O)c(Cl)c1	18	23	46*	2	64*	28	49*
Cc1cccc(NC(=O)CSc2nnc(-c3ccco3)c(-c3ccco3)n2)c1C	.	36	-8	17	42*	24	16
Cc1ccccc1Nc1cc2ccccc2c(=O)[nH]1	.	.	59*	0	74*	96*	45*
CCOc1cc(/C=N/NC(=O)c2ccccn2)ccc1OC(=O)c1cccs1	3	-1	1	1	-4	12	.
CC1=NN(c2ccccc2)C(=O)/C1=C/c1cc2cc(C)ccc2nc1N1CCCCC1	.	-6	21*	3	68*	94*	4
Cc1ccc(NC(=O)c2cc(CC(C)C)nc3ccccc23)cc1	-16	-8	-3	1	42*	2	4
CCOC(=O)Cc1c(C)c2c(O)cc(O)cc2oc1=O	5	34	-3	5	59*	-8	0
O=[N+]([O-])c1ccc2[nH]c(O)c(N=NC(=S)Nc3cccnc3)c2c1	-5	.	-4	10	42*	1	65*
COC(=O)[C@]12C[C@H](CC(=O)NCCCCc3ccccc3)C(=O)N(CCc3ccc(OC)c(OC)c3)C1=C[C@H](C(C)(C)C)O[C@@H]2C	-4	.	.	.	.	.	.
O=C(O)/C(=C\c1ccc(Cl)c([N+](=O)[O-])c1)c1ccc(S(=O)(=O)N2CCCC2)s1	-2	.	2	4	.	3	.
Cc1ccc(-c2cc(NC(=O)CCl)n(-c3ccccc3)n2)cc1	3	-4	1	8	73*	2	86*
CC(C)NCCOc1cccc(Br)c1	6	17	-2	-11	-5	14	.
CC1=NN(c2ccccc2)C(=O)/C1=C\C=C1\N(C)c2ccccc2C1(C)C	-11	1	-2	3	3	34	.
Cc1ccccc1NC(=O)COC(=O)CNC(=O)c1sc2ccccc2c1Cl	8	12	6	-4	2	-2	.
C[C@H](O)[C@@H]1C(=O)N2CCc3c([nH]c4c(-c5ccc6c(c5)OCO6)cccc34)[C@@H]2C[C@@H]1N(C)C(=O)OCc1ccccc1	4	.	.	.	.	.	.
C#CCNC(=O)C[C@H]1C[C@@]2(C(=O)OC)C(=C[C@H](COCc3ccccc3)O[C@@H]2C)N(Cc2cccc3ccccc23)C1=O	0	.	.	.	.	.	.
Cc1cc(C)n2c(=O)c3ccc(Cl)cc3nc2c1C#N	-8	22	-10	6	53*	10	2
CCC(C)NS(=O)(=O)c1ccc2[nH]c(=O)oc2c1 (stereo not drawn)	-15	.	.	.	.	.	.
O=C(NCc1ccccc1)c1c(Cl)nc(Cl)c(Cl)c1Cl	9	-8	0	4	41*	2	58*
Cc1ccccc1CS(=O)(=O)Cc1ccc(C(=O)Nc2ccc(F)cc2F)o1	-5	.	.	.	.	.	.
C[C@]12c3[nH]c4cc(-c5ccco5)ccc4c3CCN1C(=O)[C@@H](CC(=O)NCCCn1ccnc1)C[C@@H]2C(=O)N1CCCCC1	2	.	-5	.	.	17	.
COc1cc(/C=C2/C(=O)c3cccc([N+](=O)[O-])c3C2=O)c(Br)cc1O	6	16	-6	3	47*	.	55*
C=C(C)/C=C1/C(Cc2ccccc2)N(CC2CC2)C(=N)N1C(=O)OCc1ccccc1 (stereo not drawn)	-6	.	.	.	.	.	.
O=C(NCc1ccc2c(c1)OCO2)c1nnc(Cc2ccc(Cl)cc2)o1	4	3	-2	4	59*	-4	1

Assay outcomes (PubChem BioAssay)
